What was measured:
MCF7 = assay: Cytotoxicity against human MCF7 cells assessed as reduction in cell viability after 72 hrs by MTT assay; assay type: functional, cell-based; conditions: MCF7, 72 h
MDA-MB-231 = assay: Cytotoxicity against human MDA-MB-231 cells assessed as reduction in cell viability after 72 hrs by Alamar Blue assay; assay type: functional, cell-based; conditions: MDA-MB-231, 72 h
In short: (§1)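 Cells were seeded at 5,000 per well and preincubated 24 h at 37 °C in 5% CO2. They were then exposed for 72 h to gradient dilutions in complete DMEM/HIGH medium, made from 10 mM DMSO stocks, with DMSO below 0.5%. Fresh medium with 10% AlamarBlue was incubated 3 h and read at 580 nm (620 nm reference). Viability was taken versus DMSO-treated cells, and IC50 was fitted from viability–concentration plots; triplicate.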

MCF-10A = assay: Cytotoxicity against human MCF10A cells assessed as reduction in cell viability after 72 hrs by Alamar Blue assay; assay type: cell-based; in short: as §1
[1] = test system: Panel NCI-60 (60 carcinoma cell lines); assay: Growth inhibition of human NCI60 cells after 48 hrs by SRB assay; assay type: functional
[2] = Cytotoxicity against human H522-T1 cells after 72 hrs; assay type: functional, cell-based; conditions: H522-T1, 72 h
A2780 = assay: Cytotoxicity against human A2780 cells after 72 hrs; assay type: functional, cell-based; conditions: A2780, 72 h
MDA-MB-435 = assay: Cytotoxicity against human MDA-MB-435 cells after 72 hrs; assay type: functional, cell-based; conditions: MDA-MB-435, 72 h
L929 = assay: Cytotoxicity against mouse L929 cells after 72 hrs; assay type: cell-based; conditions: L929, 72 h
HT-29 = assay: Cytotoxicity against human HT-29 cells after 72 hrs; assay type: functional, cell-based; conditions: HT-29, 72 h
U-937 = assay: Cytotoxicity against human U937 cells after 72 hrs; assay type: functional, cell-based; conditions: U-937, 72 h
HeLa = assay: Cytotoxicity against human HeLa cells after 72 hrs; assay type: functional, cell-based

Row | Structure (SMILES) | IC50 (MCF7) [nM] | IC50 (MDA-MB-231) [nM] | IC50 (MCF-10A) [nM] | IC50 [2] [nM] | IC50 (MDA-MB-435) [nM] | IC50 (L929) [nM] | IC50 (HT-29) [nM] | IC50 (U-937) [nM] | IC50 (HeLa) [nM] | further results
1 | C/C=C(\C)C(=O)O[C@@H]1[C@@H](O)[C@@H]2O[C@H]3[C@H](O[C@@H](CCCCC)C/C=C\CCOC(=O)CCC(=O)OC[C@@H](O2)[C@H]1OC(=O)/C=C/c1ccccc1)O[C@H](C)[C@H](OC(C)=O)[C@@H]3O | 816 | 260 | – | – | – | – | – | – | – | –
2 | C/C=C(\C)C(=O)O[C@@H]1[C@@H](O)[C@@H]2O[C@H]3[C@H](O[C@@H](CCCCC)CCCCCOC(=O)CCC(=O)OC[C@@H](O2)[C@H]1OC(=O)/C=C/c1ccccc1)O[C@H](C)[C@H](OC(C)=O)[C@@H]3O | 81.2 | 31.5 | 26.9 | – | – | – | – | – | – | –
3 | C/C=C(\C)C(=O)O[C@@H]1[C@@H](O)[C@@H]2O[C@H]3[C@H](O[C@@H](CCCCC)CCCCCCC(=O)CCC(=O)OC[C@@H](O2)[C@H]1OC(=O)/C=C/c1ccccc1)O[C@H](C)[C@H](OC(C)=O)[C@@H]3O | – | – | 5.1 | 12.9 | 9.4 | 7.4 | 4.2 | 2.6 | – | GI50 [1]: 30 nM; IC50 (A2780): 36 nM
4 | C/C=C(\C)C(=O)O[C@@H]1[C@@H](O)[C@H](O[C@H]2[C@H](O[C@@H](CCCCC)CCCCC/N=C3/CCC(=O)O3)O[C@H](C)[C@H](OC(C)=O)[C@@H]2O)O[C@H](COC(=O)/C=C/c2ccccc2)[C@H]1O | > 25000 | > 25000 | – | – | – | – | – | – | – | –
5 | C/C=C(\C)C(=O)O[C@@H]1[C@@H](O)[C@@H]2O[C@H]3[C@H](O[C@@H](CCCCC)CCCCOC(=O)CCC(=O)OC[C@@H](O2)[C@H]1OC(=O)/C=C/c1ccccc1)O[C@H](C)[C@H](OC(C)=O)[C@@H]3O | 710 | 290 | – | – | – | – | – | – | – | –
6 | C/C=C(\C)C(=O)O[C@@H]1[C@@H](O)[C@@H]2O[C@H]3[C@H](O[C@@H](CCCCC)CCCCCNC(=O)CCC(=O)OC[C@@H](O2)[C@H]1OC(=O)/C=C/c1ccccc1)O[C@H](C)[C@H](OC(C)=O)[C@@H]3O | 351 | 48.7 | 75.2 | – | – | – | – | – | – | –
7 | C/C=C(\C)C(=O)O[C@@H]1[C@@H](O)[C@@H]2O[C@H]3[C@H](O[C@@H](CCCCC)C/C=C/CCOC(=O)CCC(=O)OC[C@@H](O2)[C@H]1OC(=O)/C=C/c1ccccc1)O[C@H](C)[C@H](OC(C)=O)[C@@H]3O | 3280 | 808 | – | – | – | – | – | – | – | –
8 | C/C=C(\C)C(=O)O[C@@H]1[C@@H](O)[C@@H]2O[C@H]3[C@H](O[C@@H](CCCCC)CCCCCN(C)C(=O)CCC(=O)OC[C@@H](O2)[C@H]1OC(=O)/C=C/c1ccccc1)O[C@H](C)[C@H](OC(C)=O)[C@@H]3O | 69.2 | 14.4 | 17.5 | – | – | – | – | – | – | –
9 | C/C=C(\C)C(=O)O[C@@H]1[C@@H](O)[C@@H]2O[C@H]3[C@H](O[C@@H](CCCCC)CC=CCCCC(=O)CCC(=O)OC[C@@H](O2)[C@H]1OC(=O)/C=C/c1ccccc1)O[C@H](C)[C@H](OC(C)=O)[C@@H]3O (mixture of isomers) | 307 | 68.3 | 27.2 | – | – | – | – | – | – | –
10 | C/C=C(\C)C(=O)O[C@@H]1[C@@H](O)[C@@H]2O[C@H]3[C@H](O[C@@H](CCC)CCCCCCC(=O)CCC(=O)OC[C@@H](O2)[C@H]1OC(=O)/C=C/c1ccccc1)O[C@H](C)[C@H](OC(C)=O)[C@@H]3O [IPOMOEASSIN A] | – | – | – | 109 | 42.6 | 77.8 | 46.1 | 20.2 | 64 | –
11 | C/C=C(\C)C(=O)O[C@@H]1[C@@H](O)[C@@H]2O[C@H]3[C@H](O[C@@H](CCC)CCCCCCC(=O)CCC(=O)OC[C@@H](O2)[C@H]1OC(=O)/C=C/c1ccccc1)O[C@H](C)[C@H](O)[C@@H]3O [IPOMOEASSIN B] | – | – | – | 1070 | 2700 | – | 396 | 134 | 2500 | –
12 | C/C=C(\C)C(=O)O[C@@H]1[C@@H](O)[C@@H]2O[C@H]3[C@H](O[C@@H](CCC)CCCCC[C@H](O)C(=O)CCC(=O)OC[C@@H](O2)[C@H]1OC(=O)/C=C/c1ccccc1)O[C@H](C)[C@H](OC(C)=O)[C@@H]3O [IPOMOEASSIN C] | – | – | – | – | – | > 1000 | – | – | 1500 | –
13 | C/C=C(\C)C(=O)O[C@@H]1[C@@H](O)[C@@H]2O[C@H]3[C@H](O[C@@H](CCC)CCCCC[C@H](OC(C)=O)C(=O)CCC(=O)OC[C@@H](O2)[C@H]1OC(=O)/C=C/c1ccccc1)O[C@H](C)[C@H](OC(C)=O)[C@@H]3O [IPOMOEASSIN D] | – | – | – | 23.2 | 19.9 | 135 | 11.8 | 7.9 | 32 | –
14 | C/C=C(\C)C(=O)O[C@@H]1[C@@H](O)[C@@H]2O[C@H]3[C@H](O[C@@H](CCC)CCCCC[C@H](OC(C)=O)C(=O)CCC(=O)OC[C@@H](O2)[C@H]1OC(=O)/C=C/c1ccccc1)O[C@H](C)[C@H](O)[C@@H]3O [IPOMOEASSIN E] | – | – | – | 967 | 1630 | > 1000 | 393 | 163 | 4300 | –

— ChEMBL document CHEMBL4145463, “New insights into structure-activity relationship of ipomoeassin F from its bioisosteric 5-oxa/aza analogues” (Eur J Med Chem, 2018)
